≈ marks a conversion by molar mass, not a printed value. Where “and” joins values, the source holds several entries; their conditions need not be identical. Equal values may be shown once.

In the first test the test system is Pf3D7 parasites. Put plainly: P. falciparum growth inhibition assay. The format is cell-based, Plasmodium falciparum. The following applies: read-out: Pf IC50, 3 days, PicoGreen DNA content. The method in brief:
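Asynchronous cultures of wild-type 3D7 and fosmidomycin-resistant had1 strain E1-C12 are kept at 2% hematocrit in supplemented RPMI-1640 with 0.5% Albumax, under 5% O2/5% CO2/90% N2 at 37 °C. Parasites are diluted to 0.5% parasitemia and exposed to 1.2 nM–492.4 μM test compound from the start. After 3 days, DNA is read with PicoGreen (ex 485/em 528 nm). IC50 comes from a 4-parameter nonlinear fit. Technical duplicates, biological triplicate.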
For orientation: IC50 means the midpoint of a concentration-inhibition curve. Turning to “[({3-[N-({[1,1′-Biphenyl]-4-yl}methoxy)acetamido]-1-(3,4-dichlorophenyl)propyl}({[(2,2-dimethylpropanoyl)oxy] methoxy}) phosphoryl)oxy] methyl-2,2-dimethylpropanoate [Compound 7d]”, the IC50 was 8.78 ± 0.92 µM.

The subject of a further test is Mtb H37Rv. Put plainly: microbe, parasite or virus in culture. It counts as cell-based, Mycobacterium tuberculosis. The following applies: Mycobacterium tuberculosis, H37RV, 336 h, read-out: Mtb MIC.
In the case of `CC(=O)N(CCC(c1ccc(Cl)c(Cl)c1)P(=O)(O)O)OCc1ccc2ccccc2c1.N.N` (stereo not shown) [Compound 6c], the MIC turned out to be 12.5 µg/mL. On the same count and under the same terms, the result for `CC(=O)N(CCC(c1ccc(Cl)c(Cl)c1)P(=O)(O)O)OCc1ccc(-c2ccc(C(C)C)cc2)cc1.N.N` (stereo not shown) [Compound 6i] reads 25 µg/mL. On to `CC(=O)N(O)CCC(c1ccc(Cl)c(Cl)c1)P(=O)(OCOC(=O)C(C)(C)C)OCOC(=O)C(C)(C)C` (stereo not shown) [Compound 7a, ({[1-(3,4-Dichlorophenyl)-3-(N-hydroxyacetamido)propyl]({[(2,2-dimethylpropanoyl)oxy]methoxy})phosphoryl}oxy)methyl 2,2-dimethylpropanoate], for which the MIC amounted to 4.6 µg/mL (≈ 8.06 µM). On the same count and under the same terms, with `CC(=O)N(CCC(c1ccc(Cl)c(Cl)c1)P(=O)(OCOC(=O)C(C)(C)C)OCOC(=O)C(C)(C)C)OCc1ccccc1` (stereo not shown) [Compound 7b, [({3-[N-(Benzyloxy)acetamido]-1-(3,4-dichlorophenyl)propyl}({[(2,2-dimethylpropanoyl)oxy]methoxy})phosphoryl)oxy]methyl 2,2-dimethylpropanoate] the figure was 6.25 µg/mL (≈ 9.46 µM); with `CC(=O)N(CCC(c1ccc(Cl)c(Cl)c1)P(=O)(OCOC(=O)C(C)(C)C)OCOC(=O)C(C)(C)C)OCc1ccc2ccccc2c1` (stereo not shown) [Compound 7c, ({[1-(3,4-Dichlorophenyl)-3-{N-[(naphthalen-2-yl)methoxy]acetamido}propyl]({[(2,2-dimethylpropanoyl)oxy]methoxy})phosphoryl}oxy)methyl-2,2-dimethylpropanoate], 6.25 µg/mL (≈ 8.8 µM); with `CC(=O)N(CCC(c1ccc(Cl)c(Cl)c1)P(=O)(OCOC(=O)C(C)(C)C)OCOC(=O)C(C)(C)C)OC(C)c1ccccc1` (stereo not shown) [Compound 7e, ({[1-(3,4-Dichlorophenyl)-3-[N-(1-phenylethoxy)acetamido]propyl]({[(2,2-dimethylpropanoyl)oxy]methoxy})phosphoryl}oxy) methyl 2,2-dimethylpropanoate], 9.4 µg/mL and 13.9 µM.

As for `CC(=O)N(CCC(c1ccc(Cl)c(Cl)c1)P(=O)(OCOC(=O)C(C)(C)C)OCOC(=O)C(C)(C)C)OCc1ccc(C(C)C)cc1` (stereo not shown) [Compound 7f, ({[1-(3,4-Dichlorophenyl)-3-(N-{[4-(propan-2-yl)phenyl]methoxy}acetamido)propyl]({[(2,2-dimethylpropanoyl)oxy]methoxy})phosphoryl}oxy) methyl 2,2-dimethylpropanoate], the MIC was 12.5 µg/mL (≈ 17.8 µM). The same measure, in the same setting: the result for `CC(=O)N(CCC(c1ccc(Cl)c(Cl)c1)P(=O)(OCOC(=O)C(C)(C)C)OCOC(=O)C(C)(C)C)OCCCCc1ccccc1` (stereo not shown) [Compound 7g, ({[1-(3,4-Dichlorophenyl)-3-[N-(4-phenylbutoxy)acetamido]propyl]({[(2,2-dimethylpropanoyl)oxy]methoxy})phosphoryl}oxy) methyl 2,2-dimethylpropanoate] reads 12.5 µg/mL (≈ 17.8 µM); that for `CC(=O)N(CCC(c1ccc(Cl)c(Cl)c1)P(=O)(OCOC(=O)C(C)(C)C)OCOC(=O)C(C)(C)C)OCc1ccc(Br)cc1` (stereo not shown) [Compound 7h, {[(3-{N-[(4-Bromophenyl)methoxy]acetamido}-1-(3,4-dichlorophenyl)propyl)({[(2,2-dimethylpropanoyl)oxy]methoxy})phosphoryl]oxy}methyl 2,2-dimethylpropanoate], 6.25 µg/mL (≈ 8.45 µM). The same measure, in the same setting: the result for `CC(=O)N(CCC(c1ccc(Cl)c(Cl)c1)P(=O)(OCOC(=O)C(C)(C)C)OCOC(=O)C(C)(C)C)OCc1ccc(-c2ccc(C(C)C)cc2)cc1` (stereo not shown) [Compound 7i, ({[1-(3,4-Dichlorophenyl)-3-(N-{[4′-(propan-2-yl)-[1,1′-biphenyl]-4-yl]methoxy}acetamido)propyl]({[(2,2-dimethylpropanoyl)oxy]methoxy})phosphoryl}oxy)methyl 2,2-dimethylpropanoate] reads greater than 100 µg/mL; that for `CC(=O)N(CCC(c1ccc(Cl)c(Cl)c1)P(=O)(OCOC(=O)C(C)(C)C)OCOC(=O)C(C)(C)C)OC(C)c1ccc(Cl)cc1` (stereo not shown) [Compound 7j, ({[1-(3,4-Dichlorophenyl)-3-{N-[1-(4-chlorophenyl)ethoxy]acetamido}propyl]({[(2,2-dimethylpropanoyl)oxy]methoxy})phosphoryl}oxy)methyl 2,2-dimethylpropanoate], 9.4 µg/mL (≈ 13.3 µM). On the same count and under the same terms, the result for `CC(=O)N(CCC(c1ccc(Cl)c(Cl)c1)P(=O)(OCOC(=O)C(C)(C)C)OCOC(=O)C(C)(C)C)OC(C)c1ccc(C)cc1` (stereo not shown) [Compound 7k, ({[1-(3,4-Dichlorophenyl)-3-{N-[1-(4-methylphenyl)ethoxy]acetamido}propyl]({[(2,2-dimethylpropanoyl)oxy]methoxy})phosphoryl}oxy)methyl 2,2-dimethylpropanoate] reads 12.5 µg/mL (≈ 18.2 µM). Turning to `CC(=O)N(CCC(c1ccc(Cl)c(Cl)c1)P(=O)(OCOC(=O)C(C)(C)C)OCOC(=O)C(C)(C)C)OC(C)c1ccc(C(F)(F)F)cc1` (stereo not shown) [Compound 7m, ({[1-(3,4-Dichlorophenyl)-3-{N-[1-(4-trifluoromethylphenyl)ethoxy]acetamido}propyl]({[(2,2-dimethylpropanoyl)oxy]methoxy})phosphoryl}oxy)methyl 2,2-dimethylpropanoate], the MIC was greater than 100 µg/mL. On the same count and under the same terms, the result for `CC(=O)N(CCC(c1ccc(Cl)c(Cl)c1)P(=O)(OCOC(=O)C(C)(C)C)OCOC(=O)C(C)(C)C)OC(C)c1ccc(F)cc1` (stereo not shown) [Compound 7n, ({[1-(3,4-Dichlorophenyl)-3-{N-[1-(4-fluorophenyl)ethoxy]acetamido}propyl]({[(2,2-dimethylpropanoyl)oxy]methoxy})phosphoryl}oxy)methyl 2,2-dimethylpropanoate] reads 4.6 µg/mL (≈ 6.64 µM).

The same test, now with this note: value in parentheses; Mtb H37Rv; […]; 2 weeks.
For the molecule “[({3-[N-({[1,1′-Biphenyl]-4-yl}methoxy)acetamido]-1-(3,4-dichlorophenyl)propyl}({[(2,2-dimethylpropanoyl)oxy] methoxy}) phosphoryl)oxy] methyl-2,2-dimethylpropanoate [Compound 7d]”, the “Mtb MIC” value was determined as 17.0 µM.

The values above are taken from article PMC11253873 (RSC Medicinal Chemistry, 2024).
